This is an account of results in ChEMBL document CHEMBL1144439, “A novel class of in vivo active anticancer agents: achiral seco-amino- and seco-hydroxycyclopropylbenz[e]indolone (seco-CBI) analogues of the duocarmycins and CC-1065” (J Med Chem, 2005).

The test system of one test is L1210. Put plainly: The concentration required for inhibiting the growth of the murine L1210 leukemia cells by 50%. Type of test: functional, cell-based. The conditions noted are these: Mus musculus. The gist of the method: (§1)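 MTT growth inhibition in murine lines grown in DMEM with 10% FBS, HEPES, glutamine, pen/strep at 37 °C, 5% CO2. Seeded 80 000 cells/well, continuous drug exposure (DMSO stock diluted in DMEM) for 72 h, quadruplicate wells per concentration. MTT added for 4 h, formazan dissolved in acid 2-propanol, read at 570 nm (reference 630 nm). IC50 extrapolated from averaged absorbance curves.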

The nature of test [1]: The concentration required for inhibiting the growth of the murine B16-F0 melanoma cells by 50%. Type of test: functional. The conditions noted are these: Mus musculus, B16F0. In a few lines:
as §1

In the next test the test system is K562. In words: The concentration required for inhibiting the growth of the human K562 chronic myeloid leukemia cells by 50%. The class given is functional, cell-based. The gist of the method:
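Drug exposure was […] in the dark, then cells were washed and plated at 10⁴ cells/well, eight wells per sample, and incubated 4 days. MTT was added for 5 h, formazan dissolved in DMSO and read at 550 nm.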

The next test has as its system P815. Put plainly: The concentration required for inhibiting the growth of the murine P815 mastocytoma cells by 50%. Type of test: functional, cell-based. As to conditions: Mus musculus. The gist of the method: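 P815 cells grown in DMEM with 10% FBS, HEPES, glutamine and pen/strep, seeded at 80 000 cells/well. Drug in DMSO/DMEM was added to final concentrations from 1.0 × 10^-12 to 1.0 × 10^-4 M, continuous for 72 h at 37 °C, 5% CO2, in quadruplicate. MTT was added for 4 h and solubilised in acid 2-propanol, read at 570/630 nm. IC50 was extrapolated from mean absorbance curves.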

As to `COc1cc2cc(C(=O)Nc3cc(O)c4ccccc4c3CCCl)[nH]c2c(OC)c1OC`, the half-maximal inhibitory concentration (IC50) in the test with L1210 is 55 nM; in test [1], 27 nM; in the test on K562, 150 nM; in the test with P815, 25 nM.

Molecule `COc1cc2cc(C(=O)NC3=C(CCCl)CCC(O)=C3)[nH]c2c(OC)c1OC` registered an IC50 with K562 of 1430 nM.

In test [1], `COc1cc2cc(C(=O)Nc3cc(NCc4ccccc4)c4ccccc4c3CCCl)[nH]c2c(OC)c1OC` returned an IC50 of 5400 nM.

As to `COc1ccc(/C=C/C(=O)Nc2cc(N)c3ccccc3c2CCCl)nc1`, the IC50 was determined as 550 nM in the test on L1210 and 750 nM in test [1].

Take `COc1cc2cc(C(=O)Nc3cc(N)c4ccccc4c3CCOC(C)=O)[nH]c2c(OC)c1OC`: the results for the IC50 (in the test on L1210; in test [1]) were 53000 nM and 54000 nM, respectively.

For `Nc1cc(NC(=O)c2cc3cc(NC(=O)c4cc5ccccc5o4)ccc3[nH]2)c(CCCl)c2ccccc12`, the 50% inhibitory concentration (IC50) in the test with L1210 is 87 nM; in test [1], 43 nM.

`COc1ccc2[nH]c(C(=O)Nc3cc(N)c4ccccc4c3CCCl)cc2c1`: the figures for the IC50 (in the test with L1210; in test [1]) were 390 nM and 260 nM, respectively.
